Data as given in ChEMBL document CHEMBL4513216, “Probing the Open Global Health Chemical Diversity Library for Multistage-Active Starting Points for Next-Generation Antimalarials” (ACS Infect Dis, 2020).

Assay: Toxicity liver stage against HepG2, at 10uM
Format: cell-based
Parameters: test concentration 10 uM, cell line HepG2-A16-CD81EGFP
Details: human, HepG2-A16-CD81EGFP cells; read-out: INHIBITION
Procedure, shortened: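 Uninfected HepG2-A16-CD81EGFP cells, 3 × 10^3 per well, 1536-well, plated on prespotted compound at 10 μM final, parasite-free screening media added to match infected plates; puromycin 10 μM positive, DMSO 0.5% negative; run in parallel with 48 h PbLuc assay at 37 °C, 5% CO2; viability by CellTiter-Glo luminescence, normalized to controls.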

Structure (SMILES)	cytotoxicity at 10 µM
CCCc1nnc([C@H]2CCN(Cc3ncc[nH]3)C2)o1	-1.63%
COCCCN(Cc1cc(O)nc2ccccc12)C(=O)NC(C)C	0.829%
Cc1cc(C)n(Cc2ccc(-c3noc(C(=O)NCCCO)n3)cc2)n1	-1.49%
COC[C@]12COC[C@H]1CN(S(=O)(=O)c1cccnc1)C2	-0.975%
CCN1C(=O)CC(c2cnn(C)c2)C12CCN(C(=O)C1CC=CC1)CC2 (centres undefined)	5.13%
CC(C)N1c2sc(-c3ccccc3)nc2CC1C(=O)NCCCO (centres undefined)	7.8%
O=C(C1CC1)N1CC[C@H]2C(=O)N(c3ccsc3)CCO[C@H]2C1	9.85%
Cc1nc(COCc2cnc3n2CCN(C(=O)C2CC2)C3C)cs1 (centres undefined)	11.4%
Cc1nnc(N2CCCC3(CN(c4cccc(F)c4)CCO3)C2)o1 (centres undefined)	0.777%
CCC1=N[C@@]2(CC[C@@H]3CN(S(=O)(=O)CC)C[C@@H]32)C(=O)N1CCOC	-0.211%
NC(=O)C1CCN(C(=O)CCn2ccc3ccc(F)cc32)CC1	-6.83%
COc1cccc(CN2CCCCCC2c2cccs2)c1O (centres undefined)	11.4%
Cc1ccccc1OCn1ccc(C(=O)NCCN2CCOCC2)n1	8.02%
O=C(COc1ccc2c(c1)CCC2)NCc1ccco1	2.98%
CS(=O)(=O)N1CCN(C(=O)c2cc(-c3cccs3)cs2)CC1	1.8%
Cc1cc(C(F)(F)F)nn1CC(C)C(=O)Nc1ccncc1 (centres undefined)	-2.13%
O=C(O)c1ccccc1-c1ccc(CN2CCC(CO)C2)cn1 (centres undefined)	-1.79%
CS(=O)(=O)N1CCC(Cc2cnc(Br)cn2)CC1	13.4%
O=C(CC1CCN(CCc2ccccc2)CC1)N1CCCOCC1	-2.38%
NC(=O)C1(c2cnccn2)CCCN1Cc1cc2ccccc2o1 (centres undefined)	-1.19%
COc1ccc(SC(C)C(=O)N2CCC(O)CC2)cc1 (centres undefined)	0.887%
CC(=O)Nc1cc(F)c(S(=O)(=O)N(C)CC2CCC2)c(F)c1	-54.4%
CC(OCC1CC1)C(=O)N1CCCN(c2nc3ccccc3[nH]2)CC1 (centres undefined)	-0.657%
Cc1ccc(C(C)NC(=O)CCc2cnn(C)c2)cc1F (centres undefined)	-0.348%
CC(C)OCCN1CCC(Nc2nccnc2C#N)CC1	2.72%
COC(=O)c1ccc(Cn2cccc(C(F)(F)F)c2=O)c(OC)c1	8.55%
CCN(C)S(=O)(=O)c1ccc(Cl)cc1C#N	-36.9%

Structure (SMILES)	cytotoxicity at 10 µM
O=C1CC(N(C(=O)c2ccc(-n3cccc3)cc2)C2CC2)C(=O)N1 (centres undefined)	-1.67%
CC1CCCCN1C(=O)c1ccc2c(c1)OCCCO2 (centres undefined)	9.62%
CC(CNC(=O)N1CCN(Cc2ccon2)CC1)Cc1cccs1 (centres undefined)	-1.26%
Cn1cc(CCNC(=O)N2CCCC(Cc3nccn3C)C2)cn1 (centres undefined)	-4.52%
CN(CCCc1cc(-c2ccc(F)cc2)n[nH]1)C(=O)CCn1cncn1	-137%
Cc1nnc(CN(C)S(=O)(=O)c2ccc(Br)cc2Cl)n1C	12.6%
CC1CCN(C(=O)CN2CCC(c3n[nH]c(C4CC4)n3)CC2)CC1	-0.297%
COc1cccc(OCC(=O)N(C)c2cccnc2N(C)C)c1	0.102%
Cc1nn(C)c(C)c1NC(=O)CN1CCc2c(nc(C3CC3)n2C)C1	-5.31%
CCOc1nnc(CN(C)C2CCCN(c3cccnn3)C2)s1 (centres undefined)	-17.3%
CO[C@@H]1CO[C@@]2(CCCN(C(=O)N3CCCC3)C2)C1	-98.6%
COC[C@@H]1CCC[C@@]12CN(C(=O)C1CCOCC1)CCO2	-111%
O=C(c1cscn1)N1CCN2C[C@H](OCc3cccnc3)C[C@H]2C1	-7.62%
Fc1cccc(-n2cc(CN3CCCCC3CCn3ccnc3)cn2)c1 (centres undefined)	-8.55%
CCCN1CCN(C(=O)c2ccc3nc(C)oc3c2)[C@H]2CS(=O)(=O)C[C@H]21	-23.2%
CCOc1cc(CNCc2ncc[nH]2)c(Cl)cc1OC(C)C	5.45%
Cc1ccc(CN(C)C(=O)C(C)n2ccnc2C(C)C)o1 (centres undefined)	5.99%
COc1coc(CN2CCCC3(CCC(=O)N(CC4CC4)C3)C2)cc1=O (centres undefined)	-34.4%
Cc1ncccc1OC1(C(=O)NCCc2ccccn2)CCNCC1	1.83%
O=C(c1ccc(F)c(F)c1)N1CCC(Cn2cc(CO)nn2)CC1	5.95%
CCc1cc(NCCNc2ccncc2C)n2nc(C)c(C)c2n1	3.29%
CC(C(=O)O)N1CCc2onc(-c3ccc4c(c3)OCO4)c2C1 (centres undefined)	-6.46%
CCCc1nnc2sc(C3CCS(=O)(=O)CC3)nn12	1.4%
COc1ccc(CN2CCSCC2)c(OC)c1	7.94%
OCCCc1nncn1-c1cccc(C(F)(F)F)c1	6.74%
Cc1cc(CC(C)NC2CCN(CC(C)C)CC2)[nH]n1 (centres undefined)	-8.32%
CCCN1CCCn2nc(CNC(=O)C3CCOC3)cc2C1 (centres undefined)	0.237%
